From PubChem
Hits are enriched below; roughly 2.9% of the tested compounds scored in any of these assays.
HEK293 NFkB inh: inhibitors of the PMA/ionomycin-induced NF-kB reporter in HEK293 cells; inhibition, % at 3 µM; 62,000 compounds, 0.21% hits; HEK-293 NF-kB luciferase reporter, luminescence;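 active = inhibition above the mean of all tested compounds plus 3 SD, cut at about 40% in these data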;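 also: 0% = stimulated DMSO wells and 100% = 10 µM reference inhibitor 5653914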
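System – HEK-293 cells with stable firefly luciferase reporter driven by four HIV NF-kB elements · Doses – one dose, 3 µM · Schedule – 1 h compound pre-incubation, 16 h PMA/ionomycin at 37 °C · Technique – luminescence from luciferase substrate reagent · Measure – percent inhibition normalized per plate to DMSO and reference-inhibitor controls · Replicates – tested once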
SKBR3 24h inh: SK-BR-3 proliferation inhibitors; viability, % at 10 µM; SK-BR-3 viability, CellTiter-Glo ATP luminescence, 24 h; stronger effect = lower value; 41,000 compounds, 0.47% hits;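 active = viability at or below the median of all test compounds minus 3 SD, in both replicates if run twice, cut at about 45% in these data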;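 also: 100% = median untreated cell wells and 0% = median positive control drug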
HTR1A agonist: agonists of human 5-HT1a serotonin receptor; P08908; CHO 5-HT1a Ga15 NFAT-bla reporter, FRET ratio; 0% basal, 100% maximal reference agonist; activation, % at 10 µM; 65,000 compounds, 0.56% hits; AID 567;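 active = activation above the screen-wide mean activation plus 3 SD, cut at about 19% in these data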;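 also: 0% = DMSO wells and 100% = 5-CT at EC100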
5-HT1A blocker: 5-HT1a (human) receptor antagonism. P08908. CHO 5-HT1a Ga15 NFAT-bla reporter, antagonist mode. inhibition, % at 10 µM. 62,000 compounds, 0.68% hits. AID 612;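 active = inhibition above the mean of all tested compounds plus 3 SD, cut at about 43% in these data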;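 also: receptor stimulated by 5-CT agonist at 100 nM near EC80; beta-lactamase reporter measured by ratiometric fluorescence of a cleavable substrate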
HTR1E antagonist: blocks the human 5-HT1E serotonin receptor. P28566. CHO 5-HT1E Ga15 NFAT-bla reporter, FRET, antagonist. AID 571. 65,000 compounds, 0.99% hits. inhibition, % at 6 µM;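 active = inhibition above a set limit, the mean inhibition across every tested compound plus 3 SD, cut at about 29% in these data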;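 also: signal is the 460 over 535 nm emission ratio of beta-lactamase substrate; 0% = agonist plus DMSO wells and 100% = wells without agonist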
Target sequence (P28566 whole entry, looked up): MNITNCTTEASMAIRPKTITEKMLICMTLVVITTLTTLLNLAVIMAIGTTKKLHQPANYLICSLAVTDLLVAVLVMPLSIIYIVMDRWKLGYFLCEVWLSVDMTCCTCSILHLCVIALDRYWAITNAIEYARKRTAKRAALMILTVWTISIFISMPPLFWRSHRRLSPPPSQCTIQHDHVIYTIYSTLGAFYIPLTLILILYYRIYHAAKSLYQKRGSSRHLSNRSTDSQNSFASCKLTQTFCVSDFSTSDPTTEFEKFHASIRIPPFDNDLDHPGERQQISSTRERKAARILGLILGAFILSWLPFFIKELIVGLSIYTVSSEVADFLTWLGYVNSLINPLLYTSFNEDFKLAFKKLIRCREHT
5HT1E ag: 5-HT1E (human) receptor agonism. P28566. AID 574. 65,000 compounds, 0.69% hits. activation, % at 6 µM. CHO 5-HT1E Ga15 NFAT-bla reporter, FRET; 0% DMSO wells, 100% control agonist wells;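 active = activation above a set limit, the screen-wide mean activation plus 3 SD, cut at about 8.5% in these data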;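 also: 100% = positive control agonist at 1 µM giving full maximal response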
Numbers without * were called inactive.

How did c1ccc(CCc2nn3c(Cc4ccccc4)nnc3s2)cc1 do in these assays?
HEK293 NFkB inh: -5; SKBR3 24h inh: 87; HTR1A agonist: 0; 5-HT1A blocker: -76; HTR1E antagonist: -3; 5HT1E ag: 0

What do the screens show for `O=C(NCCc1ccccc1)c1ncn[nH]1`?
HEK293 NFkB inh: 21; SKBR3 24h inh: 87; HTR1A agonist: -3; 5-HT1A blocker: -6; HTR1E antagonist: 1; 5HT1E ag: 0

Results for CC(C)(C)c1ccccc1OCCCCCNCCO ?
HEK293 NFkB inh: 19; HTR1A agonist: 0; 5-HT1A blocker: -6; HTR1E antagonist: -9; 5HT1E ag: 0

What do the screens show for `CCc1ccccc1OCCCCN1CCCC1`?
HEK293 NFkB inh: -5; HTR1A agonist: -1; 5-HT1A blocker: 6; HTR1E antagonist: -9; 5HT1E ag: 12*

What do the screens show for `CCn1c(=O)c(C2=NS(=O)(=O)c3ccccc3N2)c(O)c2ccccc21`?
HEK293 NFkB inh: 2; SKBR3 24h inh: 83; HTR1A agonist: -2; 5-HT1A blocker: 7; HTR1E antagonist: 2; 5HT1E ag: 0

What do the screens show for `COc1cc(CN2CCC(C(=O)N3CCC(C)CC3)CC2)cc(Br)c1O`?
HEK293 NFkB inh: 25; SKBR3 24h inh: 58; HTR1A agonist: -3; 5-HT1A blocker: 5; HTR1E antagonist: 13; 5HT1E ag: 0

Results for CN1C(=O)N(C)C2(c3ccccc3)N(C)C(=O)NC12c1ccccc1 (stereo not drawn) ?
HEK293 NFkB inh: 8; SKBR3 24h inh: 115; HTR1A agonist: 0; 5-HT1A blocker: 5; HTR1E antagonist: -8; 5HT1E ag: 1

How did Cc1cc(C(=O)CN2C(=O)c3ccccc3S2(=O)=O)c(C)n1CC1CCCO1 (stereo not drawn) do in these assays?
HEK293 NFkB inh: 84*; HTR1A agonist: -1; 5-HT1A blocker: -3; HTR1E antagonist: 8; 5HT1E ag: 0

What do the screens show for `COc1ccc(C(c2nnnn2C2CCCC2)N2CCC(C)CC2)cc1` (stereo not drawn)?
HEK293 NFkB inh: 18; SKBR3 24h inh: 93; HTR1A agonist: 0; 5-HT1A blocker: 19; HTR1E antagonist: 4; 5HT1E ag: 0

Results for CCOC(=O)COc1cccc2c(=O)n(CC(=O)N3CCc4ccccc43)ccc12 ?
HEK293 NFkB inh: 10; HTR1A agonist: -1; 5-HT1A blocker: 6; HTR1E antagonist: 16; 5HT1E ag: 1

How did COC(=O)C1=CN(C)C=C(C(=O)OC)C1c1ccccc1Cl do in these assays?
HEK293 NFkB inh: 6; SKBR3 24h inh: 127; HTR1A agonist: 19*; 5-HT1A blocker: -28; HTR1E antagonist: 1; 5HT1E ag: 6

Results for COCCCN=C(c1ccco1)n1c(=S)nc(-c2ccco2)n(CCCOC)c1=S ?
HEK293 NFkB inh: -12; SKBR3 24h inh: 106; HTR1A agonist: 1; 5-HT1A blocker: -2; HTR1E antagonist: -11; 5HT1E ag: 1

How did O=C(CN1C(=O)NC2(CCCCCC2)C1=O)N1CCC(Cc2ccccc2)CC1 do in these assays?
HEK293 NFkB inh: 18; HTR1A agonist: -2; 5-HT1A blocker: -18; HTR1E antagonist: 1; 5HT1E ag: 0

What do the screens show for `O=C(Cc1ccc(Cl)cc1)Nc1ccc2oc(-c3ccncc3)nc2c1`?
HEK293 NFkB inh: 4; SKBR3 24h inh: 34*; HTR1A agonist: 13; 5-HT1A blocker: -9; HTR1E antagonist: 3; 5HT1E ag: 1

How did O=C(Nc1ccc(S(=O)(=O)C(F)F)cc1)c1cccc(S(=O)(=O)N2CCOCC2)c1 do in these assays?
HEK293 NFkB inh: 8; SKBR3 24h inh: 64; HTR1A agonist: 20*; 5-HT1A blocker: 2; HTR1E antagonist: -2; 5HT1E ag: 0

How did COc1ccccc1Oc1cc(C#N)c(C#N)cc1-n1nnc2ccccc21 do in these assays?
HEK293 NFkB inh: 21; SKBR3 24h inh: 89; HTR1A agonist: 0; 5-HT1A blocker: 49*; HTR1E antagonist: 7; 5HT1E ag: -1

What do the screens show for `Cc1c(CCC#N)c(N2CCN(C3CCCCC3)CC2)n2c(nc3ccccc32)c1C#N`?
SKBR3 24h inh: 6.0*; HTR1A agonist: 2; HTR1E antagonist: 0; 5HT1E ag: -1

What do the screens show for `CCOc1ccc(C2c3c(oc4ccccc4c3=O)C(=O)N2c2ccccn2)cc1OC` (stereo not drawn)?
HEK293 NFkB inh: -3; HTR1A agonist: 0; 5-HT1A blocker: -8; HTR1E antagonist: -7; 5HT1E ag: 0

Results for C/C=C/Cn1c(SCc2ccc(C)cc2)nc2c1c(=O)[nH]c(=O)n2C ?
HEK293 NFkB inh: 12; SKBR3 24h inh: 94; HTR1A agonist: 0; 5-HT1A blocker: -1; HTR1E antagonist: 30*; 5HT1E ag: 2

What do the screens show for `Cc1cccc2cc(CN(Cc3nnnn3C3CCCC3)C3CCCCC3)c(=O)[nH]c12`?
HEK293 NFkB inh: 4; SKBR3 24h inh: 82; HTR1A agonist: 0; 5-HT1A blocker: -2; HTR1E antagonist: 33*; 5HT1E ag: 1

How did N#Cc1nc(-c2ccco2)oc1NCCc1ccccc1 do in these assays?
HEK293 NFkB inh: 19; SKBR3 24h inh: 76; HTR1A agonist: -1; 5-HT1A blocker: -13; HTR1E antagonist: 5; 5HT1E ag: 0

What do the screens show for `CCOC(=O)N1CCN(C(=O)CSc2nnc(C3COc4ccccc4O3)o2)CC1` (stereo not drawn)?
HEK293 NFkB inh: 10; HTR1A agonist: 78*; 5-HT1A blocker: -12; HTR1E antagonist: 8; 5HT1E ag: 0

How did COc1ccc2oc(C(=O)C3CC3)c(NC(=O)CCCN3C(=O)c4ccccc4C3=O)c2c1 do in these assays?
HEK293 NFkB inh: 1; HTR1A agonist: -3; 5-HT1A blocker: 1; HTR1E antagonist: 5; 5HT1E ag: 0

How did CC(=O)NC1C(=O)N(CCc2ccccc2)c2ccccc21 (stereo not drawn) do in these assays?
HEK293 NFkB inh: 7; SKBR3 24h inh: 74; HTR1A agonist: 0; 5-HT1A blocker: 17; HTR1E antagonist: 0; 5HT1E ag: 14*

How did c1cc(-c2nc3cc(Cc4ccc5oc(-c6ccncc6)nc5c4)ccc3o2)ccn1 do in these assays?
HEK293 NFkB inh: 18; SKBR3 24h inh: 90; HTR1A agonist: -1; 5-HT1A blocker: 1; HTR1E antagonist: -2; 5HT1E ag: 18*

What do the screens show for `COc1cc(CN2CCN(c3cccc(C)c3C)CC2)cc(Br)c1O`?
HEK293 NFkB inh: 7; SKBR3 24h inh: 74; HTR1A agonist: 1; 5-HT1A blocker: 10; HTR1E antagonist: 2; 5HT1E ag: 36*

What do the screens show for `Cc1cccc(-n2ncc3c(N(CCO)CCO)ncnc32)c1`?
HEK293 NFkB inh: -7; HTR1A agonist: -1; 5-HT1A blocker: -2; HTR1E antagonist: -6; 5HT1E ag: 0

How did COC(=O)c1ccccc1NC(=O)N1CCN(C(=O)c2ccco2)CC1 do in these assays?
HEK293 NFkB inh: 6; SKBR3 24h inh: 107; HTR1A agonist: 2; 5-HT1A blocker: -3; HTR1E antagonist: 6; 5HT1E ag: 0
